In brackets after ≈: the same amount, converted by molar mass. Numbered stars: 1 amine (or outer) side, 2 acyl side, 3 side chain; on linkers, the order of the positions; unused ones are H or OH. Bridge positions count the residues as written; N and C are the ends. Square brackets hold non-standard residues; d marks the D form. Peptide text beside a SMILES is read from it. * marks the point of attachment. hTyr(3S-OH,4S-OH,3'-OSO3H) = N[C@H](C(=O)O)[C@H](O)[C@@H](O)c1ccc(O)c(OS(=O)(=O)O)c1; Orn(4R-OH,5R-OH) = O=C([C@H](C[C@@H](O)[C@@H](O)N[*:3])N[*:1])[*:2]; Pro(3S-OH,4S-Me) = C[C@H]1CN[C@H](C(=O)O)[C@H]1O; X1 = CCCCCOc1ccc(-c2cc(-c3ccc(C(=O)*)cc3)no2)cc1; Gln(3R-OH) = NC(=O)C[C@@H](O)[C@H](N)C(=O)O; Hyp = O=C(O)[C@@H]1C[C@@H](O)CN1
Columns and labels:
Aspergillus lentulus [1] = experiment: Antimicrobial activity against Aspergillus lentulus isolate CNM-CM-1290 obtained from sputum of patient after 48 hrs by broth microdilution method; format: functional; details: isolate CNM-CM-1290, 48 h
Outline: (§1)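 CLSI M38-A broth microdilution with modifications: RPMI 1640 with L-glutamine, 2% glucose, buffered to pH 7 with 0.165 M MOPS. Inoculum of 1 × 10^5 to 5 × 10^5 CFU/ml from 3- to 5-day-old cultures. Incubated 35°C, 48 h, humid. Visual reading with a mirror. MIC is complete growth inhibition; echinocandin MEC is hyphal morphological alteration. Azoles 8 to 0.015 μg/ml; others 16 to 0.03 μg/ml.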

Aspergillus lentulus [2] = experiment: Antimicrobial activity against Aspergillus lentulus isolate CNM-CM-3134 obtained from sputum of patient after 48 hrs by broth microdilution method; format: functional; details: isolate CNM-CM-3134, 48 h; outline: as §1
Aspergillus lentulus [3] = experiment: Antimicrobial activity against Aspergillus lentulus isolate CNM-CM-3364 obtained from bronchoalveolar lavage fluid of patient after 48 hrs by broth microdilution method; format: functional; details: isolate CNM-CM-3364, Lung; outline: as §1
Aspergillus lentulus [4] = experiment: Antimicrobial activity against Aspergillus lentulus isolate CNM-CM-3537 obtained from sputum of patient after 48 hrs by broth microdilution method; format: functional; details: isolate CNM-CM-3537, 48 h; outline: as §1
Aspergillus lentulus [5] = experiment: Antimicrobial activity against Aspergillus lentulus isolate CNM-CM-3538 obtained from sputum of patient after 48 hrs by broth microdilution method; format: functional; details: isolate CNM-CM-3538, 48 h; outline: as §1
Aspergillus lentulus [6] = experiment: Antimicrobial activity against Aspergillus lentulus isolate CNM-CM-3583 obtained from sputum of patient after 48 hrs by broth microdilution method; format: functional; details: isolate CNM-CM-3583, 48 h; outline: as §1
Aspergillus lentulus [7] = experiment: Antimicrobial activity against Aspergillus lentulus isolate CNM-CM-3599 obtained from sputum of patient after 48 hrs by broth microdilution method; format: functional; details: isolate CNM-CM-3599, 48 h; outline: as §1
Aspergillus lentulus [8] = experiment: Antimicrobial activity against Aspergillus lentulus isolate CNM-CM-4330 obtained from sputum of patient after 48 hrs by broth microdilution method; format: functional; details: isolate CNM-CM-4330, 48 h; outline: as §1
Aspergillus lentulus [9] = experiment: Antimicrobial activity against Aspergillus lentulus isolate CNM-CM-4370 obtained from sputum of patient after 48 hrs by broth microdilution method; format: functional; details: isolate CNM-CM-4370, 48 h; outline: as §1
Aspergillus lentulus [10] = experiment: Antimicrobial activity against Aspergillus lentulus isolate CNM-CM-4387 obtained from sputum of patient after 48 hrs by broth microdilution method; format: functional; details: isolate CNM-CM-4387, 48 h; outline: as §1
Aspergillus lentulus [11] = experiment: Antimicrobial activity against Aspergillus lentulus isolate CNM-CM-4415 obtained from sputum of patient after 48 hrs by broth microdilution method; format: functional; details: isolate CNM-CM-4415, 48 h; outline: as §1
Aspergillus lentulus [12] = experiment: Antimicrobial activity against Aspergillus lentulus isolate CNM-CM-4420 obtained from nail of patient after 48 hrs by broth microdilution method; format: functional; details: isolate CNM-CM-4420, 48 h; outline: as §1
Aspergillus lentulus [13] = experiment: Antimicrobial activity against Aspergillus lentulus isolate CNM-CM-4426 obtained from sputum of patient after 48 hrs by broth microdilution method; format: functional; details: isolate CNM-CM-4426, 48 h; outline: as §1
Aspergillus lentulus [14] = experiment: Antimicrobial activity against Aspergillus lentulus isolate CNM-CM-4428 obtained from skin of patient after 48 hrs by broth microdilution method; format: functional; details: isolate CNM-CM-4428, 48 h; outline: as §1
[15] = test system: Aspergillus fumisynnematus; experiment: Antimicrobial activity against Aspergillus fumisynnematus isolate CNM-CM-4063 obtained from bronchoalveolar aspirate of patient after 48 hrs by broth microdilution method; format: functional; details: isolate CNM-CM-4063, Lung; outline: as §1
Neosartorya hiratsukae [16] = experiment: Antimicrobial activity against Neosartorya hiratsukae isolate CNM-CM-3303 obtained from skin of patient after 48 hrs by broth microdilution method; format: functional; details: Aspergillus hiratsukae, isolate CNM-CM-3303, 48 h; outline: as §1
Neosartorya hiratsukae [17] = experiment: Antimicrobial activity against Neosartorya hiratsukae isolate CNM-CM-3305 obtained from skin of patient after 48 hrs by broth microdilution method; format: functional; details: Aspergillus hiratsukae, isolate CNM-CM-3305, 48 h; outline: as §1
Neosartorya hiratsukae [18] = experiment: Antimicrobial activity against Neosartorya hiratsukae isolate CNM-CM-3764 obtained from oropharyngeal exudate of patient after 48 hrs by broth microdilution method; format: functional; details: Aspergillus hiratsukae, isolate CNM-CM-3764, 48 h; outline: as §1
Neosartorya hiratsukae [19] = experiment: Antimicrobial activity against Neosartorya hiratsukae isolate CNM-CM-3740 obtained from oropharyngeal exudate of patient after 48 hrs by broth microdilution method; format: functional; details: Aspergillus hiratsukae, isolate CNM-CM-3740, 48 h; outline: as §1
Neosartorya hiratsukae [20] = experiment: Antimicrobial activity against Neosartorya hiratsukae isolate CNM-CM-4328 obtained from cornea of patient after 48 hrs by broth microdilution method; format: functional; details: Aspergillus hiratsukae, isolate CNM-CM-4328, Cornea; outline: as §1
[21] = test system: Neosartorya pseudofischeri; experiment: Antimicrobial activity against Neosartorya pseudofischeri isolate CNM-CM-3769 obtained from sputum of patient after 48 hrs by broth microdilution method; format: functional; details: Aspergillus thermomutatus
Outline: (§2)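 CLSI M38-A broth microdilution with modifications: RPMI 1640 with L-glutamine, MOPS-buffered to pH 7, plus 2% glucose. Inoculum 1 × 10^5 to 5 × 10^5 CFU/ml from 3–5-day cultures. Incubated at 35°C for 48 h, humid. Read visually with a mirror. MIC = complete growth inhibition; echinocandin MEC = altered hyphal morphology. QC strain A. fumigatus ATCC 2004305.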

[22] = test system: Neosartorya pseudofischeri; experiment: Antimicrobial activity against Neosartorya pseudofischeri isolate CNM-CM-2270 obtained from sputum of patient after 48 hrs by broth microdilution method; format: functional; details: Aspergillus thermomutatus, isolate CNM-CM-2270, 48 h; outline: as §2
[23] = test system: Neosartorya pseudofischeri; experiment: Antimicrobial activity against Neosartorya pseudofischeri isolate CNM-CM-4060 obtained from sputum of patient after 48 hrs by broth microdilution method; format: functional; details: Aspergillus thermomutatus; outline: as §2
[24] = test system: Neosartorya pseudofischeri; experiment: Antimicrobial activity against Neosartorya pseudofischeri isolate CNM-CM-3914 obtained from nail of patient after 48 hrs by broth microdilution method; format: functional; details: Aspergillus thermomutatus, isolate CNM-CM-3914, 48 h; outline: as §2
Aspergillus viridinutans [25] = experiment: Antimicrobial activity against Aspergillus viridinutans isolate CNM-CM-3147 obtained from oropharyngeal exudate of patient after 48 hrs by broth microdilution method; format: functional; details: isolate CNM-CM-3147, 48 h; outline: as §1
Aspergillus viridinutans [26] = experiment: Antimicrobial activity against Aspergillus viridinutans isolate CNM-CM-4518 obtained from nail of patient after 48 hrs by broth microdilution method; format: functional; details: isolate CNM-CM-4518, 48 h; outline: as §1
Aspergillus fumigatus = experiment: Antimicrobial activity against Aspergillus fumigatus ATCC 2004305 after 48 hrs by broth microdilution method; format: functional; details: ATCC 2004305, 48 h
[27] = test system: Aspergillus fumigatiaffinis; experiment: Antimicrobial activity against Aspergillus fumigatiaffinis isolate CNM-CM-2280 obtained from sputum of patient after 48 hrs by broth microdilution method; details: isolate CNM-CM-2280, 48 h
[28] = test system: Aspergillus fumigatiaffinis; experiment: Antimicrobial activity against Aspergillus fumigatiaffinis isolate CNM-CM-3227 obtained from bronchoalveolar lavage fluid of patient after 48 hrs by broth microdilution method; details: isolate CNM-CM-3227, Lung

SMILES: CCCCCOc1ccc(-c2cc(-c3ccc(C(=O)N[C@H]4C[C@@H](O)[C@@H](O)NC(=O)[C@@H]5[C@@H](O)[C@@H](C)CN5C(=O)[C@H]([C@H](O)CC(N)=O)NC(=O)[C@H]([C@H](O)[C@@H](O)c5ccc(O)c(OS(=O)(=O)O)c5)NC(=O)[C@@H]5C[C@@H](O)CN5C(=O)[C@H]([C@@H](C)O)NC4=O)cc3)no2)cc1 [MICAFUNGIN] (X1-[Orn(4R-OH,5R-OH)]T[Hyp][hTyr(3S-OH,4S-OH,3'-OSO3H)][Gln(3R-OH)][Pro(3S-OH,4S-Me)]; lactam 1-C)
- minimal effective concentration (Aspergillus lentulus [1]; read-out: MEC): 0.05 µg/mL
- minimal effective concentration (Aspergillus lentulus [2]; read-out: MEC): 0.07 µg/mL
- minimal effective concentration (Aspergillus lentulus [3]; read-out: MEC): 0.03 µg/mL
- minimal effective concentration (Aspergillus lentulus [4]; read-out: MEC): 0.04 µg/mL
- minimal effective concentration (Aspergillus lentulus [5]; read-out: MEC): 0.1 µg/mL
- minimal effective concentration (Aspergillus lentulus [6]; read-out: MEC): 0.03 µg/mL
- minimal effective concentration (Aspergillus lentulus [7]; read-out: MEC): 0.03 µg/mL
- minimal effective concentration (Aspergillus lentulus [8]; read-out: MEC): 0.03 µg/mL
- minimal effective concentration (Aspergillus lentulus [9]; read-out: MEC): 0.03 µg/mL
- minimal effective concentration (Aspergillus lentulus [10]; read-out: MEC): 0.03 µg/mL
- minimal effective concentration (Aspergillus lentulus [11]; read-out: MEC): 0.03 µg/mL
- minimal effective concentration (Aspergillus lentulus [12]; read-out: MEC): 0.03 µg/mL
- minimal effective concentration (Aspergillus lentulus [13]; read-out: MEC): 0.03 µg/mL
- minimal effective concentration (Aspergillus lentulus [14]; read-out: MEC): 0.03 µg/mL
- minimal effective concentration ([15]; read-out: MEC): 0.03 µg/mL
- minimal effective concentration (Neosartorya hiratsukae [16]; read-out: MEC): 0.03 µg/mL
- minimal effective concentration (Neosartorya hiratsukae [17]; read-out: MEC): 0.14 µg/mL
- minimal effective concentration (Neosartorya hiratsukae [18]; read-out: MEC): 0.04 µg/mL
- minimal effective concentration (Neosartorya hiratsukae [19]; read-out: MEC): 0.03 µg/mL
- minimal effective concentration (Neosartorya hiratsukae [20]; read-out: MEC): 0.03 µg/mL
- minimal effective concentration ([21]; read-out: MEC): 0.06 µg/mL
- minimal effective concentration ([22]; read-out: MEC): 0.26 µg/mL
- minimal effective concentration ([23]; read-out: MEC): 0.03 µg/mL
- minimal effective concentration ([24]; read-out: MEC): 0.03 µg/mL
- minimal effective concentration (Aspergillus viridinutans [25]; read-out: MEC): 0.2 µg/mL
- minimal effective concentration (Aspergillus viridinutans [26]; read-out: MEC): 0.03 µg/mL
- minimal effective concentration (Aspergillus fumigatus; read-out: MEC): 0.03 µg/mL
- minimal effective concentration ([27]; read-out: MEC): 0.04 µg/mL
- minimal effective concentration ([28]; read-out: MEC): 0.08 µg/mL

SMILES: C[C@@H]1[C@H](O)[C@@H](C)/C=C/C=C/C=C/C=C/C=C/C=C/C=C/[C@H](O[C@@H]2O[C@H](C)[C@@H](O)[C@H](N)[C@@H]2O)C[C@@H]2O[C@](O)(C[C@@H](O)C[C@@H](O)[C@H](O)CC[C@@H](O)C[C@@H](O)CC(=O)O[C@H]1C)C[C@H](O)[C@H]2C(=O)O [AMPHOTERICIN B]
- MIC (Aspergillus lentulus [1]): 4.5 µg/mL (≈ 4.87 µM)
- MIC (Aspergillus lentulus [2]): 10 µg/mL (≈ 10.8 µM)
- MIC (Aspergillus lentulus [3]): 8.4 µg/mL (≈ 9.09 µM)
- MIC (Aspergillus lentulus [4]): 7 µg/mL (≈ 7.58 µM)
- MIC (Aspergillus lentulus [5]): 7.25 µg/mL (≈ 7.85 µM)
- MIC (Aspergillus lentulus [6]): 8 µg/mL (≈ 8.66 µM)
- MIC (Aspergillus lentulus [7]): 2.66 µg/mL (≈ 2.88 µM)
- MIC (Aspergillus lentulus [8]): 8 µg/mL (≈ 8.66 µM)
- MIC (Aspergillus lentulus [9]): 7.33 µg/mL (≈ 7.93 µM)
- MIC (Aspergillus lentulus [10]): 6 µg/mL (≈ 6.49 µM)
- MIC (Aspergillus lentulus [11]): 6 µg/mL (≈ 6.49 µM)
- MIC (Aspergillus lentulus [12]): 10.7 µg/mL (≈ 11.5 µM)
- MIC (Aspergillus lentulus [13]): 12 µg/mL (≈ 13 µM)
- MIC (Aspergillus lentulus [14]): 12 µg/mL (≈ 13 µM)
- MIC [15]: 1 µg/mL (≈ 1.08 µM)
- MIC (Neosartorya hiratsukae [16]): 0.5 µg/mL (≈ 0.541 µM)
- MIC (Neosartorya hiratsukae [17]): 0.31 µg/mL (≈ 0.335 µM)
- MIC (Neosartorya hiratsukae [18]): 1 µg/mL (≈ 1.08 µM)
- MIC (Neosartorya hiratsukae [19]): 0.66 µg/mL (≈ 0.714 µM)
- MIC (Neosartorya hiratsukae [20]): 0.75 µg/mL (≈ 0.812 µM)
- MIC [21]: 1 µg/mL (≈ 1.08 µM)
- MIC [22]: 0.17 µg/mL (≈ 0.184 µM)
- MIC [23]: 0.25 µg/mL (≈ 0.271 µM)
- MIC [24]: 0.25 µg/mL (≈ 0.271 µM)
- MIC (Aspergillus viridinutans [25]): 0.58 µg/mL (≈ 0.628 µM)
- MIC (Aspergillus viridinutans [26]): 0.37 µg/mL (≈ 0.4 µM)
- MIC (Aspergillus fumigatus): 0.25 µg/mL (≈ 0.271 µM)
- MIC [27]: 16 µg/mL (≈ 17.3 µM)
- MIC [28]: 8 µg/mL (≈ 8.66 µM)
